According to ChEMBL document CHEMBL5058577, “EUbOPEN Chemogenomics Library 2 (Multiplex)” (2022):

Tested on: HEK-293T
Test: Multiplex assay against HEK293T
Format: toxicity, cell-based
Conditions: human
Outline: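 Imaging took place on a CQ1 microscope at 37°C and 5% CO2 once compound had been added to live cells stained at seeding with Hoechst33342, BioTracker Green Microtubule Cytoskeleton Dye, MitoTracker Red and Annexin V Alexa Fluor 680. CellPathfinder machine-learning gating classed cells as Hoechst high-intensity objects or normal cells, classed normal cells as having healthy, pyknosed or fragmented nuclei, and classed pyknosed cells as mitotic or apoptotic. Tubulin, mitochondrial-mass and membrane-permeability phenotypes are per cents of the healthy-nucleus cells.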

[1] = 12 h, 1 µM, compound concentration 1 uM, replicate 1
[2] = 12 h, 1 µM, compound concentration 1 uM, replicate 2
[3] = 12 h, 10 µM, compound concentration 10 uM, replicate 1
[4] = 12 h, 10 µM, compound concentration 10 uM, replicate 2
[5] = 24 h, 1 µM, compound concentration 1 uM, replicate 1
[6] = 24 h, 1 µM, compound concentration 1 uM, replicate 2
[7] = 24 h, 10 µM, compound concentration 10 uM, replicate 1
[8] = 24 h, 10 µM, compound concentration 10 uM, replicate 2
[9] = 48 h, 1 µM, compound concentration 1 uM, replicate 1
[10] = 48 h, 1 µM, compound concentration 1 uM, replicate 2
[11] = 48 h, 10 µM, compound concentration 10 uM, replicate 1
[12] = 48 h, 10 µM, compound concentration 10 uM, replicate 2

Compound: C[C@H]1[C@H]2CC[C@H]3[C@@H]4CC=C5C[C@@H](N(C)C)CC[C@]5(C)[C@H]4CC[C@]23CN1C [CONESSINE]
- Population Apoptotic (%) [1]: 35%
- Population Fragmented Nuclei (%) [1]: 5%
- Population Healthy Nuclei (%) [1]: 78%
- Population Hoechst High Intensity Objects (%) [1]: 6%
- Population Membrane Permeable-Phenotype (%) [1]: 0%
- Population Mitochondria Different-Phenotype (%) [1]: 39%
- Population Mitotic Cells (%) [1]: 65%
- Population Normal (%) [1]: 93%
- Population Pyknosed Nuclei (%) [1]: 16%
- Population Tubulin-Different-Phenotype (%) [1]: 26%
- Total Cell Count [1]: 400
- Population Apoptotic (%) [2]: 48%
- Population Fragmented Nuclei (%) [2]: 4%
- Population Healthy Nuclei (%) [2]: 85%
- Population Hoechst High Intensity Objects (%) [2]: 8%
- Population Mitochondria Different-Phenotype (%) [2]: 58%
- Population Mitotic Cells (%) [2]: 51%
- Population Normal (%) [2]: 91%
- Population Pyknosed Nuclei (%) [2]: 10%
- Population Tubulin-Different-Phenotype (%) [2]: 22%
- Total Cell Count [2]: 356
- Population Apoptotic (%) [3]: 35%
- Population Fragmented Nuclei (%) [3]: 6%
- Population Healthy Nuclei (%) [3]: 77%
- Population Hoechst High Intensity Objects (%) [3]: 6%
- Population Membrane Permeable-Phenotype (%) [3]: 1%
- Population Mitochondria Different-Phenotype (%) [3]: 56%
- Population Mitotic Cells (%) [3]: 65%
- Population Normal (%) [3]: 93%
- Population Pyknosed Nuclei (%) [3]: 15%
- Population Tubulin-Different-Phenotype (%) [3]: 38%
- Total Cell Count [3]: 419
- Population Apoptotic (%) [4]: 59%
- Population Fragmented Nuclei (%) [4]: 7%
- Population Healthy Nuclei (%) [4]: 78%
- Population Hoechst High Intensity Objects (%) [4]: 9%
- Population Membrane Permeable-Phenotype (%) [4]: 0%
- Population Mitochondria Different-Phenotype (%) [4]: 62%
- Population Mitotic Cells (%) [4]: 40%
- Population Normal (%) [4]: 90%
- Population Pyknosed Nuclei (%) [4]: 14%
- Population Tubulin-Different-Phenotype (%) [4]: 30%
- Total Cell Count [4]: 384
- Population Apoptotic (%) [5]: 26%
- Population Fragmented Nuclei (%) [5]: 9%
- Population Healthy Nuclei (%) [5]: 80%
- Population Hoechst High Intensity Objects (%) [5]: 5%
- Population Membrane Permeable-Phenotype (%) [5]: 1%
- Population Mitochondria Different-Phenotype (%) [5]: 22%
- Population Mitotic Cells (%) [5]: 73%
- Population Normal (%) [5]: 94%
- Population Pyknosed Nuclei (%) [5]: 10%
- Population Tubulin-Different-Phenotype (%) [5]: 17%
- Total Cell Count [5]: 514
- Population Apoptotic (%) [6]: 25%
- Population Fragmented Nuclei (%) [6]: 8%
- Population Healthy Nuclei (%) [6]: 81%
- Population Hoechst High Intensity Objects (%) [6]: 4%
- Population Membrane Permeable-Phenotype (%) [6]: 0%
- Population Mitochondria Different-Phenotype (%) [6]: 34%
- Population Mitotic Cells (%) [6]: 75%
- Population Normal (%) [6]: 95%
- Population Tubulin-Different-Phenotype (%) [6]: 16%
- Total Cell Count [6]: 484
- Population Apoptotic (%) [7]: 27%
- Population Fragmented Nuclei (%) [7]: 9%
- Population Healthy Nuclei (%) [7]: 79%
- Population Hoechst High Intensity Objects (%) [7]: 6%
- Population Membrane Permeable-Phenotype (%) [7]: 1%
- Population Mitochondria Different-Phenotype (%) [7]: 38%
- Population Mitotic Cells (%) [7]: 72%
- Population Normal (%) [7]: 93%
- Population Pyknosed Nuclei (%) [7]: 11%
- Population Tubulin-Different-Phenotype (%) [7]: 28%
- Total Cell Count [7]: 572
- Population Apoptotic (%) [8]: 47%
- Population Healthy Nuclei (%) [8]: 82%
- Population Hoechst High Intensity Objects (%) [8]: 9%
- Population Membrane Permeable-Phenotype (%) [8]: 0%
- Population Mitochondria Different-Phenotype (%) [8]: 43%
- Population Mitotic Cells (%) [8]: 52%
- Population Normal (%) [8]: 90%
- Population Pyknosed Nuclei (%) [8]: 7%
- Population Tubulin-Different-Phenotype (%) [8]: 24%
- Total Cell Count [8]: 474
- Population Apoptotic (%) [9]: 30%
- Population Fragmented Nuclei (%) [9]: 9%
- Population Healthy Nuclei (%) [9]: 82%
- Population Hoechst High Intensity Objects (%) [9]: 2%
- Population Membrane Permeable-Phenotype (%) [9]: 1%
- Population Mitochondria Different-Phenotype (%) [9]: 18%
- Population Mitotic Cells (%) [9]: 69%
- Population Normal (%) [9]: 97%
- Population Pyknosed Nuclei (%) [9]: 7%
- Population Tubulin-Different-Phenotype (%) [9]: 12%
- Total Cell Count [9]: 735
- Population Apoptotic (%) [10]: 36%
- Population Fragmented Nuclei (%) [10]: 10%
- Population Healthy Nuclei (%) [10]: 83%
- Population Hoechst High Intensity Objects (%) [10]: 4%
- Population Mitochondria Different-Phenotype (%) [10]: 20%
- Population Mitotic Cells (%) [10]: 63%
- Population Normal (%) [10]: 95%
- Population Pyknosed Nuclei (%) [10]: 5%
- Population Tubulin-Different-Phenotype (%) [10]: 11%
- Total Cell Count [10]: 630
- Population Apoptotic (%) [11]: 27%
- Population Fragmented Nuclei (%) [11]: 14%
- Population Healthy Nuclei (%) [11]: 78%
- Population Hoechst High Intensity Objects (%) [11]: 4%
- Population Membrane Permeable-Phenotype (%) [11]: 1%
- Population Mitochondria Different-Phenotype (%) [11]: 23%
- Population Mitotic Cells (%) [11]: 72%
- Population Normal (%) [11]: 95%
- Population Pyknosed Nuclei (%) [11]: 6%
- Population Tubulin-Different-Phenotype (%) [11]: 15%
- Total Cell Count [11]: 767
- Population Apoptotic (%) [12]: 36%
- Population Fragmented Nuclei (%) [12]: 10%
- Population Healthy Nuclei (%) [12]: 81%
- Population Hoechst High Intensity Objects (%) [12]: 5%
- Population Membrane Permeable-Phenotype (%) [12]: 0%
- Population Mitochondria Different-Phenotype (%) [12]: 32%
- Population Mitotic Cells (%) [12]: 63%
- Population Normal (%) [12]: 94%
- Population Pyknosed Nuclei (%) [12]: 7%
- Population Tubulin-Different-Phenotype (%) [12]: 17%
- Total Cell Count [12]: 618

Compound: Cl.Clc1ccc2nsnc2c1NC1=NCCN1 [TIZANIDINE HYDROCHLORIDE]
- Population Apoptotic (%) [1]: 39%
- Population Fragmented Nuclei (%) [1]: 9%
- Population Healthy Nuclei (%) [1]: 80%
- Population Hoechst High Intensity Objects (%) [1]: 8%
- Population Membrane Permeable-Phenotype (%) [1]: 0%
- Population Mitochondria Different-Phenotype (%) [1]: 36%
- Population Mitotic Cells (%) [1]: 60%
- Population Normal (%) [1]: 91%
- Population Pyknosed Nuclei (%) [1]: 9%
- Population Tubulin-Different-Phenotype (%) [1]: 26%
- Total Cell Count [1]: 474
- Population Apoptotic (%) [2]: 44%
- Population Fragmented Nuclei (%) [2]: 2%
- Population Healthy Nuclei (%) [2]: 83%
- Population Hoechst High Intensity Objects (%) [2]: 9%
- Population Mitochondria Different-Phenotype (%) [2]: 62%
- Population Mitotic Cells (%) [2]: 55%
- Population Normal (%) [2]: 90%
- Population Pyknosed Nuclei (%) [2]: 13%
- Population Tubulin-Different-Phenotype (%) [2]: 20%
- Total Cell Count [2]: 373
- Population Apoptotic (%) [3]: 30%
- Population Fragmented Nuclei (%) [3]: 9%
- Population Healthy Nuclei (%) [3]: 80%
- Population Hoechst High Intensity Objects (%) [3]: 6%
- Population Membrane Permeable-Phenotype (%) [3]: 0%
- Population Mitochondria Different-Phenotype (%) [3]: 45%
- Population Mitotic Cells (%) [3]: 70%
- Population Normal (%) [3]: 93%
- Population Pyknosed Nuclei (%) [3]: 9%
- Population Tubulin-Different-Phenotype (%) [3]: 32%
- Total Cell Count [3]: 450
- Population Apoptotic (%) [4]: 46%
- Population Fragmented Nuclei (%) [4]: 7%
- Population Healthy Nuclei (%) [4]: 79%
- Population Hoechst High Intensity Objects (%) [4]: 4%
- Population Mitochondria Different-Phenotype (%) [4]: 67%
- Population Mitotic Cells (%) [4]: 53%
- Population Normal (%) [4]: 95%
- Population Pyknosed Nuclei (%) [4]: 13%
- Population Tubulin-Different-Phenotype (%) [4]: 27%
- Total Cell Count [4]: 343
- Population Apoptotic (%) [5]: 32%
- Population Fragmented Nuclei (%) [5]: 11%
- Population Healthy Nuclei (%) [5]: 79%
- Population Hoechst High Intensity Objects (%) [5]: 4%
- Population Membrane Permeable-Phenotype (%) [5]: 0%
- Population Mitochondria Different-Phenotype (%) [5]: 20%
- Population Mitotic Cells (%) [5]: 67%
- Population Normal (%) [5]: 95%
- Population Pyknosed Nuclei (%) [5]: 8%
- Population Tubulin-Different-Phenotype (%) [5]: 17%
- Total Cell Count [5]: 597
- Population Apoptotic (%) [6]: 45%
- Population Fragmented Nuclei (%) [6]: 10%
- Population Healthy Nuclei (%) [6]: 80%
- Population Hoechst High Intensity Objects (%) [6]: 5%
- Population Mitochondria Different-Phenotype (%) [6]: 38%
- Population Mitotic Cells (%) [6]: 54%
- Population Normal (%) [6]: 94%
- Population Tubulin-Different-Phenotype (%) [6]: 15%
- Total Cell Count [6]: 434
- Population Apoptotic (%) [7]: 32%
- Population Fragmented Nuclei (%) [7]: 11%
- Population Healthy Nuclei (%) [7]: 78%
- Population Hoechst High Intensity Objects (%) [7]: 5%
- Population Membrane Permeable-Phenotype (%) [7]: 1%
- Population Mitochondria Different-Phenotype (%) [7]: 23%
- Population Mitotic Cells (%) [7]: 67%
- Population Normal (%) [7]: 94%
- Population Pyknosed Nuclei (%) [7]: 9%
- Population Tubulin-Different-Phenotype (%) [7]: 18%
- Total Cell Count [7]: 621
- Population Apoptotic (%) [8]: 29%
- Population Fragmented Nuclei (%) [8]: 10%
- Population Healthy Nuclei (%) [8]: 81%
- Population Hoechst High Intensity Objects (%) [8]: 6%
- Population Membrane Permeable-Phenotype (%) [8]: 0%
- Population Mitochondria Different-Phenotype (%) [8]: 46%
- Population Mitotic Cells (%) [8]: 70%
- Population Normal (%) [8]: 93%
- Population Pyknosed Nuclei (%) [8]: 7%
- Total Cell Count [8]: 443
- Population Apoptotic (%) [9]: 17%
- Population Fragmented Nuclei (%) [9]: 16%
- Population Healthy Nuclei (%) [9]: 77%
- Population Hoechst High Intensity Objects (%) [9]: 2%
- Population Membrane Permeable-Phenotype (%) [9]: 3%
- Population Mitochondria Different-Phenotype (%) [9]: 13%
- Population Mitotic Cells (%) [9]: 82%
- Population Normal (%) [9]: 97%
- Population Pyknosed Nuclei (%) [9]: 6%
- Population Tubulin-Different-Phenotype (%) [9]: 10%
- Total Cell Count [9]: 1005
- Population Apoptotic (%) [10]: 33%
- Population Fragmented Nuclei (%) [10]: 14%
- Population Healthy Nuclei (%) [10]: 79%
- Population Hoechst High Intensity Objects (%) [10]: 3%
- Population Membrane Permeable-Phenotype (%) [10]: 1%
- Population Mitochondria Different-Phenotype (%) [10]: 19%
- Population Mitotic Cells (%) [10]: 66%
- Population Normal (%) [10]: 96%
- Population Tubulin-Different-Phenotype (%) [10]: 7%
- Total Cell Count [10]: 661
- Population Apoptotic (%) [11]: 24%
- Population Fragmented Nuclei (%) [11]: 19%
- Population Healthy Nuclei (%) [11]: 74%
- Population Hoechst High Intensity Objects (%) [11]: 3%
- Population Membrane Permeable-Phenotype (%) [11]: 1%
- Population Mitochondria Different-Phenotype (%) [11]: 13%
- Population Mitotic Cells (%) [11]: 75%
- Population Normal (%) [11]: 96%
- Population Pyknosed Nuclei (%) [11]: 5%
- Population Tubulin-Different-Phenotype (%) [11]: 10%
- Total Cell Count [11]: 995
- Population Apoptotic (%) [12]: 25%
- Population Fragmented Nuclei (%) [12]: 13%
- Population Healthy Nuclei (%) [12]: 81%
- Population Hoechst High Intensity Objects (%) [12]: 5%
- Population Mitochondria Different-Phenotype (%) [12]: 23%
- Population Normal (%) [12]: 94%
- Population Pyknosed Nuclei (%) [12]: 4%
- Population Tubulin-Different-Phenotype (%) [12]: 19%
- Total Cell Count [12]: 600
